# ChEMBL document CHEMBL1124666, “Novel linked antiviral and antitumor agents related to netropsin and distamycin: synthesis and biological evaluation” (1989)
# Key:
# Vaccinia virus [1] = experiment: Minimum cytotoxic concentration against vaccinia virus in primary rabbit kidney cell cultures; assay type: functional; conditions: Orthopoxvirus vaccinia
# Raji = experiment: Inhibitory effect on the proliferation of human B lymphoblast (Raji ) cells; assay type: functional; conditions: read-out: ID50 (the source's name)
# Vaccinia virus [2] = experiment: Minimum cytotoxic concentration against vaccinia virus embryonic skin muscle cell cultures; assay type: functional; conditions: Orthopoxvirus vaccinia
# Human alphaherpesvirus 1 = experiment: Minimum inhibitory concentration against Herpes simplex virus 1(KOS); assay type: functional
# Vaccinia virus [3] = experiment: Minimum cytotoxic concentration against vaccinia virus in Vero cell cultures; assay type: functional; conditions: Orthopoxvirus vaccinia
# Vaccinia virus [4] = experiment: (§1) Minimum inhibitory concentration against vaccinia virus in primary rabbit kidney cell cultures of experiment 2; assay type: functional; conditions: Orthopoxvirus vaccinia
# Vaccinia virus [5] = experiment: Minimum inhibitory concentration against vaccinia virus embryonic skin muscle cell cultures; assay type: functional; conditions: Orthopoxvirus vaccinia
# L1210 = experiment: Inhibitory effect on the proliferation of murine leukemia (L1210 ) cells; assay type: functional; conditions: Mus musculus, read-out: ID50 (the source's name)
# Vaccinia virus [6] = experiment: Minimum inhibitory concentration against vaccinia virus in primary rabbit kidney cell cultures of experiment 1; assay type: functional; conditions: Orthopoxvirus vaccinia
# Calf thymus DNA = experiment: Relative binding constant to calf thymus DNA; assay type: nucleic-acid assay; conditions: Bos taurus
# Summary of the method: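 Ethidium displacement: Tris-EDTA buffer pH 8 with 1.3 μM ethidium bromide and calf thymus DNA (1.35 μM final); drug aliquots added, fluorescence read after a few minutes' equilibration (excitation 525 nm, emission 600 nm). Drug level giving 50% fluorescence decrease converted to relative binding constant taking ethidium binding constant as 10^7 M-1.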
# FM3A = experiment: Inhibitory effect on the proliferation of murine mammary carcinoma (FM3A ) cells; assay type: functional; conditions: Mus musculus, read-out: ID50 (the source's name)
# Vaccinia virus [7] = experiment: Minimum inhibitory concentration against Vaccinia virus; assay type: functional; conditions: Orthopoxvirus vaccinia
# Vaccinia virus [8] = experiment: Minimum inhibitory concentration against vaccinia virus in Vero cell cultures of experiment 1; assay type: functional; conditions: Orthopoxvirus vaccinia
# [9] = Minimum cytotoxic concentration in primary rabbit kidney (PRK) cell cultures; assay type: functional, Oryctolagus cuniculus
# Vaccinia virus [10] = experiment: as §1; assay type: functional, Orthopoxvirus vaccinia; conditions: Orthopoxvirus vaccinia; read-out: MIC
# Vaccinia virus [11] = experiment: Minimum cytotoxic concentration against vaccinia virus in HeLa cell cultures; assay type: functional; conditions: Orthopoxvirus vaccinia
# Human alphaherpesvirus 2 = experiment: Minimum inhibitory concentration against Herpes simplex virus 2(G); assay type: functional
# [12] = Inhibition of Moloney Murine Leukemia Associated Reverse Transcriptase; assay type: functional, Mus musculus
# P388 = experiment: Inhibitory effect on the proliferation of murine leukemia (P388) cells; assay type: functional; conditions: Mus musculus, read-out: ID50 (the source's name)
# [13] = tested on: Vesicular stomatitis virus; experiment: Minimum inhibitory concentration against Vesicular stomatitis virus; assay type: functional
# Vaccinia virus [14] = experiment: Minimum inhibitory concentration against vaccinia virus in Vero cell cultures of experiment 2; assay type: functional; conditions: Orthopoxvirus vaccinia
# [15] = Inhibitory effect on the proliferation of human T-lymphoblast (Molt/4F ) cells; assay type: functional; conditions: read-out: ID50 (the source's name)
# Vaccinia virus [16] = experiment: Minimum inhibitory concentration against vaccinia virus in HeLa cell cultures; assay type: functional; conditions: Orthopoxvirus vaccinia
Structure (SMILES),MCC (Vaccinia virus [1]),IC50 (Raji),MCC (Vaccinia virus [2]),MIC (Human alphaherpesvirus 1),MCC (Vaccinia virus [3]),MIC (Vaccinia virus [4]),MIC (Vaccinia virus [5]),IC50 (L1210),MIC (Vaccinia virus [6]),Binding constant (Calf thymus DNA),MIC (Vaccinia virus [7]),MIC (Vaccinia virus [8]),MCC [9],MIC (Vaccinia virus [10]),MCC (Vaccinia virus [11]),MIC (Human alphaherpesvirus 2),ID50 [12],IC50 (P388),MIC [13],MIC (Vaccinia virus [14]),also measured
Cl.Cl.Cn1cc(NC(=O)c2cc(NC(=O)CCCCC(=O)Nc3cc(C(=O)Nc4cc(C(=O)NCCC(=N)N)n(C)c4)n(C)c3)cn2C)cc1C(=O)NCCC(=N)N,> 40 µg/mL,13.3 µg/mL,100 µg/mL,> 10 µg/mL,> 400 µg/mL,2 µg/mL,7 µg/mL,24.3 µg/mL,100 µg/mL,1e+07 M⁻¹,0.7 µg/mL,1 µg/mL,>40 µg/mL,0.7 µg/mL,> 400 µg/mL,> 10 µg/mL,57.2 µg/mL,1.05 µg/mL,> 10 µg/mL,2 µg/mL,IC50 (FM3A): 57.8 µg/mL; IC50 [15]: 5.62 µg/mL
Cl.Cl.Cn1cc(NC(=O)c2cc(NC(=O)c3cc(NC(=O)CCC(=O)Nc4cc(C(=O)Nc5cc(C(=O)Nc6cc(C(=O)NCCC(=N)N)n(C)c6)n(C)c5)n(C)c4)cn3C)cn2C)cc1C(=O)NCCC(=N)N,> 4 µg/mL,41.4 µg/mL,> 4 µg/mL,–,> 4 µg/mL,> 4 µg/mL,> 4 µg/mL,> 100 µg/mL,> 4 µg/mL,–,–,> 4 µg/mL,–,> 10 µg/mL,> 20 µg/mL,–,>400 µg/mL,> 20 µg/mL,–,> 4 µg/mL,IC50 (FM3A): 4.29 µg/mL; IC50 [15]: 2.85 µg/mL
Nc1ncnc2c1ccn2[C@@H]1O[C@H](CO)[C@@H](O)[C@H]1O [TUBERCIDIN],> 0.4 µg/mL,–,> 0.1 µg/mL,> 0.4 µg/mL,> 0.4 µg/mL,0.2 µg/mL,0.07 µg/mL,–,> 0.1 µg/mL,–,> 0.1 µg/mL,0.02 µg/mL,>1 µg/mL,0.2 µg/mL,> 1 µg/mL,> 0.4 µg/mL,–,–,0.2 µg/mL,0.02 µg/mL,–
Cl.Cl.Cn1cc(NC(=O)c2cc(NC(=O)CCCCCCC(=O)Nc3cc(C(=O)Nc4cc(C(=O)NCCC(=N)N)n(C)c4)n(C)c3)cn2C)cc1C(=O)NCCC(=N)N,> 40 µg/mL,2.14 µg/mL,> 200 µg/mL,> 10 µg/mL,> 40 µg/mL,2 µg/mL,0.07 µg/mL,3.34 µg/mL,0.7 µg/mL,2.5e+07 M⁻¹,0.2 µg/mL,7 µg/mL,>10 µg/mL,2 µg/mL,> 200 µg/mL,> 10 µg/mL,21.3 µg/mL,0.7 µg/mL,> 10 µg/mL,7 µg/mL,IC50 (FM3A): 3.15 µg/mL; IC50 [15]: 1.74 µg/mL
Cl.Cl.Cn1cc(NC(=O)c2cc(NC(=O)CCCCCCCC(=O)Nc3cc(C(=O)Nc4cc(C(=O)NCCC(=N)N)n(C)c4)n(C)c3)cn2C)cc1C(=O)NCCC(=N)N,> 100 µg/mL,4.36 µg/mL,> 100 µg/mL,> 40 µg/mL,> 200 µg/mL,7 µg/mL,0.7 µg/mL,10.8 µg/mL,7 µg/mL,9e+06 M⁻¹,0.2 µg/mL,40 µg/mL,>100 µg/mL,20 µg/mL,> 200 µg/mL,> 40 µg/mL,34.2 µg/mL,0.75 µg/mL,> 100 µg/mL,70 µg/mL,IC50 (FM3A): 32 µg/mL; IC50 [15]: 3.3 µg/mL
Nc1nccc2c1ncn2[C@@H]1C[C@H](CO)[C@@H](O)[C@H]1O [3-DEAZAARISTEROMYCIN A],> 400 µg/mL,–,> 400 µg/mL,> 400 µg/mL,> 200 µg/mL,2 µg/mL,2 µg/mL,–,2 µg/mL,–,2 µg/mL,0.2 µg/mL,>400 µg/mL,0.7 µg/mL,> 400 µg/mL,300 µg/mL,–,–,0.7 µg/mL,0.2 µg/mL,–
Cn1cc(NC(=O)c2cc(NC(=O)CCC(=O)Nc3cc(C(=O)Nc4cc(C(=O)NCCC(=N)N)n(C)c4)n(C)c3)cn2C)cc1C(=O)NCCC(=N)N,–,–,–,–,–,–,–,–,–,7.2e+07 M⁻¹,–,–,–,–,–,–,–,–,–,–,–
Cl.Cl.Cn1cc(NC(=O)c2cc(NC(=O)CCCCCCCCC(=O)Nc3cc(C(=O)Nc4cc(C(=O)NCCC(=N)N)n(C)c4)n(C)c3)cn2C)cc1C(=O)NCCC(=N)N,> 40 µg/mL,3.24 µg/mL,> 100 µg/mL,> 10 µg/mL,> 40 µg/mL,2 µg/mL,0.2 µg/mL,4.21 µg/mL,2 µg/mL,1.7e+07 M⁻¹,0.7 µg/mL,20 µg/mL,>40 µg/mL,20 µg/mL,100 µg/mL,> 10 µg/mL,20.9 µg/mL,0.98 µg/mL,> 10 µg/mL,> 40 µg/mL,IC50 (FM3A): 22.1 µg/mL; IC50 [15]: 2.97 µg/mL
NC(=O)c1ncn([C@@H]2O[C@H](CO)[C@@H](O)[C@H]2O)n1 [RIBAVIRIN],> 400 µg/mL,–,> 400 µg/mL,> 400 µg/mL,> 400 µg/mL,7 µg/mL,70 µg/mL,–,20 µg/mL,–,20 µg/mL,7 µg/mL,>400 µg/mL,20 µg/mL,> 400 µg/mL,300 µg/mL,–,–,> 400 µg/mL,20 µg/mL,–
Cn1cc(NC(=O)c2cc(NC(=O)c3cc(NC=O)cn3C)cn2C)cc1C(=O)NCCC(=N)N [STALLIMYCIN],–,24 µg/mL,–,–,–,–,–,27 µg/mL,–,8e+06 M⁻¹,–,–,–,–,–,–,–,> 20 µg/mL,–,–,IC50 (FM3A): 31 µg/mL
Cl.Cl.Cn1cc(NC(=O)c2cc(NC(=O)CCCCCCCCCCC(=O)Nc3cc(C(=O)Nc4cc(C(=O)NCCC(=N)N)n(C)c4)n(C)c3)cn2C)cc1C(=O)NCCC(=N)N,> 40 µg/mL,–,> 40 µg/mL,> 10 µg/mL,> 100 µg/mL,–,0.2 µg/mL,–,2 µg/mL,2.2e+07 M⁻¹,2 µg/mL,> 40 µg/mL,>40 µg/mL,–,> 40 µg/mL,7 µg/mL,9.1 µg/mL,4.8 µg/mL,> 10 µg/mL,–,MIC (Vaccinia virus [16]): 2 µg/mL
Cl.Cl.Cn1cc(NC(=O)c2cc(NC(=O)CCCCCC(=O)Nc3cc(C(=O)Nc4cc(C(=O)NCCC(=N)N)n(C)c4)n(C)c3)cn2C)cc1C(=O)NCCC(=N)N,> 200 µg/mL,11.1 µg/mL,200 µg/mL,150 µg/mL,> 200 µg/mL,7 µg/mL,0.7 µg/mL,> 100 µg/mL,7 µg/mL,1.2e+07 M⁻¹,2 µg/mL,20 µg/mL,400 µg/mL,20 µg/mL,> 200 µg/mL,70 µg/mL,72.5 µg/mL,4.4 µg/mL,> 200 µg/mL,20 µg/mL,IC50 (FM3A): > 100 µg/mL; IC50 [15]: 5.74 µg/mL
Cl.Cl.Cn1cc(NC(=O)c2cc(NC(=O)CC(=O)Nc3cc(C(=O)Nc4cc(C(=O)NCCC(=N)N)n(C)c4)n(C)c3)cn2C)cc1C(=O)NCCC(=N)N,40 µg/mL,3.39 µg/mL,> 40 µg/mL,> 4 µg/mL,> 40 µg/mL,2 µg/mL,0.2 µg/mL,28.5 µg/mL,2 µg/mL,3.6e+07 M⁻¹,0.2 µg/mL,2 µg/mL,>10 µg/mL,2 µg/mL,> 40 µg/mL,> 4 µg/mL,39 µg/mL,0.91 µg/mL,> 10 µg/mL,2 µg/mL,IC50 (FM3A): 5.87 µg/mL; IC50 [15]: 2.85 µg/mL
O=C(O)C1=CC(=C(c2ccc(O)c(C(=O)O)c2)c2ccc(O)c(C(=O)O)c2)C=CC1=O [AURINTRICARBOXYLIC ACID],–,–,–,–,–,–,–,–,–,–,–,–,–,–,–,–,1.42 µg/mL,–,–,–,–
Cn1cc(NC(=O)c2cc(NC(=O)CNC(=N)N)cn2C)cc1C(=O)NCCC(=N)N,–,–,–,–,–,–,–,–,–,1.9e+07 M⁻¹,–,–,–,–,–,–,–,–,–,–,–
Cl.Cl.Cn1cc(NC(=O)c2cc(NC(=O)CCCC(=O)Nc3cc(C(=O)Nc4cc(C(=O)NCCC(=N)N)n(C)c4)n(C)c3)cn2C)cc1C(=O)NCCC(=N)N,> 200 µg/mL,> 100 µg/mL,400 µg/mL,> 200 µg/mL,> 400 µg/mL,20 µg/mL,7 µg/mL,> 100 µg/mL,20 µg/mL,1.8e+07 M⁻¹,7 µg/mL,70 µg/mL,>200 µg/mL,40 µg/mL,> 400 µg/mL,200 µg/mL,39.9 µg/mL,6.4 µg/mL,> 200 µg/mL,150 µg/mL,IC50 (FM3A): > 100 µg/mL; IC50 [15]: > 100 µg/mL
